Measured values taken from ChEMBL document CHEMBL1132215, “A new method for rapidly generating inhibitors of glyoxalase I inside tumor cells using S-(N-aryl-N-hydroxycarbamoyl)ethylsulfoxides” (J Med Chem, 1999).

Experiments:
[1] = Second-order rate constant for acyl-interchange reactions between glutathione and the compound; type: ADME
Procedure, shortened: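 Cell-free reaction with glutathione in 0.1 M potassium phosphate, pH 7.5, 5% ethanol, 25 °C. Under pseudo-first-order conditions (≥10-fold glutathione excess), derived from the first-order loss of reactants followed spectrophotometrically. For the slow ester analogue, taken instead from the initial rate of product appearance (~0.1% reaction) with 15-fold glutathione excess, followed by reverse-phase HPLC.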

L1210 [2] = assay: Concentration producing 100% tumor growth inhibition of L1210 cells; type: functional; conditions: Mus musculus
Procedure, shortened: (§1)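 Murine L1210 leukemia cells (NCI tumor repository) in log phase, kept in RPMI 1640 with […], 10% heat-inactivated fetal calf serum and gentamycin (10 µg/mL), 37 °C, 5% CO2. Seeded at 5000 cells/well with at least five drug levels in triplicate. Fresh drug added every 12 h. Cell density counted by Coulter Counter after 48 h. Percentage growth taken against time-zero and no-drug counts. Values interpolated from dose-response curves; mean and SD of three experiments on different days.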

L1210 [3] = assay: Concentration producing 50% growth inhibition of L1210 cells; type: functional; conditions: Mus musculus; procedure, shortened: as §1
L1210 [4] = assay: Rate constant from the plots of initial rates of disappearance of the drug inside L1210 cells versus extracellular concentration of prodrug.; type: functional, Mus musculus; conditions: in the assay text read “appearance” for “disappearance”
Procedure, shortened: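 L1210 suspensions (~1.5 × 10^6 cells/mL) in RPMI 1640/10% heat-inactivated FCS with gentamycin, 37 °C, were given fixed prodrug levels. Aliquots taken over time were spun through silicone oil. Pellets were extracted with 70% ethanol and the glutathione conjugate was measured by C18 reverse-phase HPLC at 260 nm against standard curves. The constant is the slope of initial intracellular appearance rate versus extracellular prodrug concentration.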

L1210 [5] = assay: Concentration required to kill 50% L1210 cells; type: ADME, cell-based; conditions: mouse
Procedure, shortened: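 Mouse L1210 leukemia cells in log growth, RPMI 1640 with 10% heat-inactivated fetal calf serum and gentamycin (10 µg/mL), 37 °C, 5% CO2. Seeded at 5000 cells/well with at least five drug levels in triplicate. Fresh drug added every 12 h. Cell density counted by Coulter Counter after 48 h, viability by trypan blue. LC50 (50% cell killing) interpolated from dose-response curve; three experiments on different days.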

CC[S+]([O-])C(=O)N(C)O (stereo unspecified)
k2 [1]: 9.83 M⁻¹ s⁻¹

CCOC(=O)CNC(=O)C(CSC(=O)N(O)c1ccc(Cl)cc1)NC(=O)CCC(N)C(=O)OCC.Cl (stereo unspecified)
TGI (L1210 [2]): 27 µM
GI50 (L1210 [3]): 7 µM
Rate constant (L1210 [4]): 0.1 min⁻¹
LC50 (L1210 [5]): 54 µM

CC[S+]([O-])C(=O)N(C)c1ccc(Cl)cc1 (stereo unspecified)
k2 [1]: 2.33 M⁻¹ s⁻¹

CC[S+]([O-])C(=O)N(O)c1ccc(Cl)cc1 (stereo unspecified)
TGI (L1210 [2]): 3.9 µM
GI50 (L1210 [3]): 0.5 µM
Rate constant (L1210 [4]): 1.41 min⁻¹
k2 [1]: 30.7 M⁻¹ s⁻¹
LC50 (L1210 [5]): 13 µM

Cl.NC(CCC(=O)NC(CSC(=O)N(O)c1ccc(Cl)cc1)C(=O)NCC(=O)OC1CCCC1)C(=O)OC1CCCC1 (stereo unspecified)
TGI (L1210 [2]): 5.3 µM
GI50 (L1210 [3]): 3.4 µM
Rate constant (L1210 [4]): 0.59 min⁻¹
LC50 (L1210 [5]): 8.3 µM

CCSC(=O)N(O)c1ccc(Cl)cc1
k2 [1]: 5.83e-06 M⁻¹ s⁻¹
